Results published in ChEMBL document CHEMBL1139470, “Benzophenone-based farnesyltransferase inhibitors with high activity against Trypanosoma cruzi” (J Med Chem, 2005).
pIC50: −log10 of the molar value.

Assays:
Trypanosoma cruzi = assay: Inhibition of Trypanosoma cruzi Tulahuen in BALB/c mouse blood; type: functional
Procedure, shortened: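 Trypomastigote lysis assay: mouse blood (from infected BALB/c, cardiac puncture) holding 5 × 10^4 bloodstream trypomastigotes per well, compound added from 10 mM DMSO stock diluted in BHI; DMSO controls (final 1/1000). 24 h at 4 °C, then microscopic counting at 400×. Triplicates, experiments repeated 3–4 times; lysis relative to control; LC50 = minimal concentration lysing 50%.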

[1] = Cytotoxicity against HeLa cells after 72 hrs; type: cell-based; conditions: human
Procedure, shortened: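 HeLa cells grown in RPMI 1640 with 10% heat-inactivated FBS and gentamicin, then harvested in log phase by trypsinization. About 10 000 cells/well were preincubated 48 h before compound addition (10 mM DMSO stock diluted 1:200 in medium). Cells were exposed 72 h at 37 °C, 5% CO2, fixed with glutaraldehyde and stained with methylene blue. Stain was eluted with HCl and OD read at 660 nm to give CC50.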

[2] = Inhibition of Saccharomyces cerevisiae FTase
Vero [3] = assay: Effect on Vero cell morphology at 100 uM; type: functional, cell-based; conditions: Chlorocebus sabaeus
Procedure, shortened: (§1)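 Vero cells cultured in RPMI 1640 with 5% heat-inactivated FBS. 10^4 cells/well were incubated with compound at 37 °C, 5% CO2, in triplicate per concentration. DMSO was the diluent at a final 1/1000, and DMSO-only wells served as control. Toxicity was judged by cell morphology and confluent growth.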

Vero [4] = assay: Cytotoxicity against Vero cells at 100 uM; type: cell-based; conditions: chlorocebus sabaeus; procedure, shortened: as §1
Mus musculus [5] = assay: Survival of BALB/c mouse infected with Trypanosoma cruzi trypomastigotes at 7 mg/kg/day relative to control; type: functional
Procedure, shortened: (§2)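 Male BALB/c mice, 60 days old, infected intraperitoneally with 500 bloodstream trypomastigotes (groups of five; untreated infected controls, six). Oral dosing (25 µL) from 30 min post-infection, five times weekly, 39 doses total (21 at 3.2 mg/kg/day). Control mice got physiological solution. Parasitemia checked by tail-blood microscopy twice weekly. Survival recorded to day 115 pi.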

Mus musculus [6] = assay: Survival of BALB/c mouse infected with Trypanosoma cruzi trypomastigotes at 3.2 mg/kg/day relative to control; type: functional; procedure, shortened: as §2
Mus musculus [7] = assay: Survival of BALB/c mouse infected with Trypanosoma cruzi trypomastigotes at 6.4 mg/kg/day relative to control; type: functional; procedure, shortened: as §2

Row | Compound | LC50 (Trypanosoma cruzi) | CC50 at 72 h [1] | pIC50 [2] | also measured
1 | O=C(/C=C/c1ccc(-c2ccc([N+](=O)[O-])cc2)o1)Nc1ccc(NC(=O)C(c2ccccc2)N2CCN(CCO)CC2)c(C(=O)c2ccccc2)c1 (configuration not stated) | 10000 nM | 71000 nM | 6.37 | 
2 | CCCN1CCN(C(C(=O)Nc2ccc(NC(=O)/C=C/c3ccc(-c4ccc([N+](=O)[O-])cc4)o3)cc2C(=O)c2ccccc2)c2ccccc2)CC1 (configuration not stated) | 10 nM | 68000 nM | 6.90 | Activity (Vero [3]): Non-toxic; Activity (Vero [4]): Non-toxic; survival at 7 mg/kg/day (Mus musculus [5]): 60%
3 | CC(C)(C)OC(=O)NC(C(=O)Nc1ccc(NC(=O)/C=C/c2ccc(-c3ccc([N+](=O)[O-])cc3)o2)cc1C(=O)c1ccccc1)c1ccc(C(F)(F)F)cc1 (configuration not stated) | 50000 nM |  | 8.10 | 
4 | CC(C)(C)OC(=O)NC(Cc1ccc(C(F)(F)F)cc1)C(=O)Nc1ccc(NC(=O)/C=C/c2ccc(-c3ccc([N+](=O)[O-])cc3)o2)cc1C(=O)c1ccccc1 (configuration not stated) | > 50000 nM |  | 6.55 | 
5 | CN1CCN(C(C(=O)Nc2ccc(NC(=O)/C=C/c3ccc(-c4ccc([N+](=O)[O-])cc4)o3)cc2C(=O)c2ccccc2)c2ccc(Cl)cc2)CC1 (configuration not stated) | 10000 nM | 38600 nM | 6.90 | 
6 | NC(C(=O)Nc1ccc(NC(=O)/C=C/c2ccc(-c3ccc([N+](=O)[O-])cc3)o2)cc1C(=O)c1ccccc1)c1ccc(F)cc1 (configuration not stated) | 50000 nM | > 78000 nM | 7.60 | 
7 | CSCC[C@H](N)C(=O)Nc1ccc(NC(=O)/C=C/c2ccc(-c3ccc([N+](=O)[O-])cc3)o2)cc1C(=O)c1ccccc1 | > 10000 nM | > 81000 nM | 5.75 | 
8 | N[C@@H](C(=O)Nc1ccc(NC(=O)/C=C/c2ccc(-c3ccc([N+](=O)[O-])cc3)o2)cc1C(=O)c1ccccc1)c1ccccc1 | > 50000 nM | > 80000 nM | 8.10 | 
9 | CC(C)C[C@H](N)C(=O)Nc1ccc(NC(=O)/C=C/c2ccc(-c3ccc([N+](=O)[O-])cc3)o2)cc1C(=O)c1ccccc1 | 1000 nM | > 83000 nM | 6.44 | 
10 | CCc1ccc(-c2ccc(/C=C/C(=O)Nc3ccc(NC(=O)Cc4ccc(C)cc4)c(C(=O)c4ccccc4)c3)o2)cc1 | 50000 nM |  | 7.05 | 
11 | NC(Cc1ccc(C(F)(F)F)cc1)C(=O)Nc1ccc(NC(=O)/C=C/c2ccc(-c3ccc([N+](=O)[O-])cc3)o2)cc1C(=O)c1ccccc1 (configuration not stated) | 50000 nM |  | 7.02 | 
12 | O=C(/C=C/c1ccc(-c2ccc([N+](=O)[O-])cc2)o1)Nc1ccc(NC(=O)Cc2ccc(C(F)(F)F)cc2)c(C(=O)c2ccccc2)c1 | 50000 nM | > 57000 nM | 7.59 | 
13 | O=C(/C=C/c1ccc(-c2ccc([N+](=O)[O-])cc2)o1)Nc1ccc(NC(=O)C(c2ccccc2)N2CCN(c3ccccc3)CC2)c(C(=O)c2ccccc2)c1 (configuration not stated) | > 50000 nM |  | 6.52 | 
14 | Cc1ccc(CC(=O)Nc2ccc(NC(=O)/C=C/c3ccc(-c4ccc(S(C)(=O)=O)cc4)o3)cc2C(=O)c2ccccc2)cc1 | 50000 nM |  | 7.52 | 
15 | CC(C)C[C@@H](N)C(=O)Nc1ccc(NC(=O)/C=C/c2ccc(-c3ccc([N+](=O)[O-])cc3)o2)cc1C(=O)c1ccccc1 | 100 nM | 47800 nM | 6.30 | 
16 | CN1CCN(C(C(=O)Nc2ccc(NC(=O)/C=C/c3ccc(-c4ccc([N+](=O)[O-])cc4)o3)cc2C(=O)c2ccccc2)c2ccccc2)CC1 (configuration not stated) | 10000 nM | 37000 nM | 8.00 | 
17 | O=C(/C=C/c1ccc(-c2ccc([N+](=O)[O-])cc2)o1)Nc1ccc(NC(=O)C(c2ccccc2)N2CCCCC2)c(C(=O)c2ccccc2)c1 (configuration not stated) | 50000 nM |  | 6.34 | 

Row | Compound | LC50 (Trypanosoma cruzi) | CC50 at 72 h [1] | pIC50 [2] | also measured
18 | O=C(/C=C/c1ccc(-c2ccc([N+](=O)[O-])cc2)o1)Nc1ccc(NC(=O)C(c2ccccc2)N2CCN(C3CCCCC3)CC2)c(C(=O)c2ccccc2)c1 (configuration not stated) | 1000 nM | 42000 nM | 6.47 | 
19 | N[C@H](C(=O)Nc1ccc(NC(=O)/C=C/c2ccc(-c3ccc([N+](=O)[O-])cc3)o2)cc1C(=O)c1ccccc1)c1ccccc1 | > 50000 nM | > 80000 nM | 7.34 | 
20 | N[C@@H](Cc1ccc(Cl)cc1)C(=O)Nc1ccc(NC(=O)/C=C/c2ccc(-c3ccc([N+](=O)[O-])cc3)o2)cc1C(=O)c1ccccc1 | 1000 nM | > 74500 nM | 7.22 | 
21 | O=C1CCN(C(C(=O)Nc2ccc(NC(=O)/C=C/c3ccc(-c4ccc([N+](=O)[O-])cc4)o3)cc2C(=O)c2ccccc2)c2ccccc2)CC1 (configuration not stated) | 1000 nM |  |  | 
22 | N[C@H](Cc1ccc(Cl)cc1)C(=O)Nc1ccc(NC(=O)/C=C/c2ccc(-c3ccc([N+](=O)[O-])cc3)o2)cc1C(=O)c1ccccc1 | > 10000 nM | > 74500 nM | 7.15 | 
23 | N[C@@H](Cc1c[nH]c2ccccc12)C(=O)Nc1ccc(NC(=O)/C=C/c2ccc(-c3ccc([N+](=O)[O-])cc3)o2)cc1C(=O)c1ccccc1 | 10000 nM |  | 6.24 | 
24 | CSCC[C@@H](N)C(=O)Nc1ccc(NC(=O)/C=C/c2ccc(-c3ccc([N+](=O)[O-])cc3)o2)cc1C(=O)c1ccccc1 | > 10000 nM | > 81000 nM | 6.30 | 
25 | N[C@H](Cc1ccccc1)C(=O)Nc1ccc(NC(=O)/C=C/c2ccc(-c3ccc([N+](=O)[O-])cc3)o2)cc1C(=O)c1ccccc1 | 1 nM | > 78000 nM | 6.94 | Activity (Vero [3]): Non-toxic; Activity (Vero [4]): Non-toxic; survival at 3.2 mg/kg/day (Mus musculus [6]): 0%; survival at 6.4 mg/kg/day (Mus musculus [7]): 80%
26 | N[C@@H](Cc1ccccc1)C(=O)Nc1ccc(NC(=O)/C=C/c2ccc(-c3ccc([N+](=O)[O-])cc3)o2)cc1C(=O)c1ccccc1 | > 10000 nM | > 79000 nM | 8.52 | 
27 | CC(C)NC(=O)CN1CCN(C(C(=O)Nc2ccc(NC(=O)/C=C/c3ccc(-c4ccc([N+](=O)[O-])cc4)o3)cc2C(=O)c2ccccc2)c2ccccc2)CC1 (configuration not stated) | > 50000 nM |  | 6.47 | 
28 | CC[C@H](C)[C@H](N)C(=O)Nc1ccc(NC(=O)/C=C/c2ccc(-c3ccc([N+](=O)[O-])cc3)o2)cc1C(=O)c1ccccc1 | 100 nM | > 83000 nM | 6.82 | 
29 | Cc1ccc(CC(=O)Nc2ccc(NC(=O)/C=C/c3ccc(-c4ccc([N+](=O)[O-])cc4)o3)cc2C(=O)c2ccccc2)cc1 | > 100000 nM | > 85000 nM | 7.46 | 
30 | O=C(/C=C/c1ccc(-c2ccc([N+](=O)[O-])cc2)o1)Nc1ccc(NC(=O)C(c2ccccc2)N2CCN(Cc3ccccc3)CC2)c(C(=O)c2ccccc2)c1 (configuration not stated) | 50000 nM |  | 6.18 | 
31 | O=C(/C=C/c1ccc(-c2ccc([N+](=O)[O-])cc2)o1)Nc1ccc(NC(=O)C(c2ccccc2)N2CCOCC2)c(C(=O)c2ccccc2)c1 (configuration not stated) | 50000 nM | > 76000 nM | 6.18 | 
32 | CCN1CCN(C(C(=O)Nc2ccc(NC(=O)/C=C/c3ccc(-c4ccc([N+](=O)[O-])cc4)o3)cc2C(=O)c2ccccc2)c2ccccc2)CC1 (configuration not stated) | > 50000 nM |  | < 5.00 | 
33 | NC(C(=O)Nc1ccc(NC(=O)/C=C/c2ccc(-c3ccc([N+](=O)[O-])cc3)o2)cc1C(=O)c1ccccc1)c1ccc(C(F)(F)F)cc1 (configuration not stated) | 10000 nM |  | 7.77 | 
